Source: paper PMC5504481 (Clinical and Translational Science, 2017)
“And” between values parts separate entries of the source, which are not always exact repeats. Equal values may be shown once.

How the values were obtained:
[1] = target: T1, OATP1B1 (Homo sapiens, UniProt Q9Y6L6); format: cell-based; conditions: for Transport rate in OATP1B1-transfected cells without rifampin: in 15 min, HEK293
T1 sequence (Q9Y6L6 1-691): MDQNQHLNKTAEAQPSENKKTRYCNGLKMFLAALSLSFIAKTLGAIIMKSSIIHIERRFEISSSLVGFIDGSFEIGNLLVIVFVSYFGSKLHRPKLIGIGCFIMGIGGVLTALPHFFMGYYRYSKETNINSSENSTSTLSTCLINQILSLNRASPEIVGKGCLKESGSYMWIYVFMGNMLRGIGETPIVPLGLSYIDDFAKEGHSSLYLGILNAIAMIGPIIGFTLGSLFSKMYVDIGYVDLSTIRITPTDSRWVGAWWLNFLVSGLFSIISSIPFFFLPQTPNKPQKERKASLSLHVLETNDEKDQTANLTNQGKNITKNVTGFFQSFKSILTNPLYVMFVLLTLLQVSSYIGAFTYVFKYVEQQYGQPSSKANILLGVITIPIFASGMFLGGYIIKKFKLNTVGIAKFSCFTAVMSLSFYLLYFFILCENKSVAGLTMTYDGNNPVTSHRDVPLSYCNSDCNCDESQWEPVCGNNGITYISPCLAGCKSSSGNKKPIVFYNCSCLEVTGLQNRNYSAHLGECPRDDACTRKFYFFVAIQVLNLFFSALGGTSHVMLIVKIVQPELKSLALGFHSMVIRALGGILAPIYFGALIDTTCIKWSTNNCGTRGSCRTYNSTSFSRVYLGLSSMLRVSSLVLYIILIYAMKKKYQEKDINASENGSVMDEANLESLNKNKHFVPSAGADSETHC

[2] = target: T2, Oatp1b2 (Mus musculus, UniProt Q9JJL3); format: cell-based; conditions: for Transport rate in Oatp1b2-transfected cells without rifampin: in 15 min, HEK293
T2 sequence (Q9JJL3 1-689): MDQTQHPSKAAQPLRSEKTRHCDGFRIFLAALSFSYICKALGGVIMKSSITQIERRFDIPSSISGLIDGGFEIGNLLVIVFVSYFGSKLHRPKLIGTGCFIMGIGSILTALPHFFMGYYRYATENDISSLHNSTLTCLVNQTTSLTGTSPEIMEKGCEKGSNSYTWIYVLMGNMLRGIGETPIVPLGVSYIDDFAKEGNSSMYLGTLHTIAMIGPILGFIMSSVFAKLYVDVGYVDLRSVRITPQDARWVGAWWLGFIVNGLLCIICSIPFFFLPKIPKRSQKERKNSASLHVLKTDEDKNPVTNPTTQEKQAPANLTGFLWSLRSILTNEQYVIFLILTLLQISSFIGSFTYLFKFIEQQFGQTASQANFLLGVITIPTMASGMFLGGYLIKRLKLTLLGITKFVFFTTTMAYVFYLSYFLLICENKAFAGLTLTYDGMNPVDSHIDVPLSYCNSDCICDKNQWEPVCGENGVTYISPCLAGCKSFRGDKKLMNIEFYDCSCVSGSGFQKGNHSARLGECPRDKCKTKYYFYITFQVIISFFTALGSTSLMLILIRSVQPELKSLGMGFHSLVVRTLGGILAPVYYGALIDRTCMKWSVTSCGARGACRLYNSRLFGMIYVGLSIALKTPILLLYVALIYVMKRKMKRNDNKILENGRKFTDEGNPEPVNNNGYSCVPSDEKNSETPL

[3] = tested on: OATP1B1; conditions: cited from earlier work
[4] = target: T1, OATP1B1; test: Transcellular; format: cell-based; conditions: rifampin 100 μM; SG 1 μM; MDCKII-OATP1B1
[5] = Adverse events and laboratory tests during the clinical study; format: in vivo, human; conditions: patients on sorafenib; rifampin 600 mg x 2, midazolam 2.5 mg i.v.
Summary of the method: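 Sorafenib-treated patients were at steady state (≥14 days on the same dose) with creatinine <1.25×ULN, bilirubin <1.25×ULN, aminotransferases <5×ULN and PT ≤1.5×ULN or INR <1.5 at entry. Rifampin was given fasting the day before and the day of sampling, 1 h before sorafenib. Sorafenib dose changes and CYP3A4-affecting comedication were barred. Adverse events were graded by CTCAE v4.03.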

[6] = cited from earlier work
[7] = format: in vivo, mice; conditions: for Effect of Oatp1b2-deficiency and/or rifampin pretreatment on plasma levels: mice, rifampin 20 mg/kg
Summary of the method: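 Female DBA1/lacJ mice, knockout and age-matched wildtype, n=4 per group, fasted 3 h before and during the study. Rifampin was given i.v. 5 min before sorafenib gavage in Cremophor EL/ethanol (1:1) diluted 1:4 with water. Plasma was sampled at 0.25–7.5 h and liver at 7.5 h. Analytes were measured by LC-MS/MS. Liver was normalized to plasma; geometric means (95% CI) were compared by ANOVA.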

[8] = oral sorafenib, humans; cited from earlier work
[9] = format: in vivo, human
[10] = rifampin preincubation 30 μM (legend: 20 μM), SG 10 μM, 15 min
[11] = rifampin preincubation 30 μM, E2G 0.1 μM, 15-min incubation
[12] = patients, with versus without rifampin

C[C@]12CC[C@@H]3c4ccc(O)cc4CC[C@H]3[C@@H]1CC[C@@H]2O[C@@H]1O[C@H](C(=O)O)[C@@H](O)[C@H](O)[C@H]1O [E2G, estradiol‐17β‐D‐glucuronide]
Transport rate in OATP1B1-transfected cells without rifampin ([1]; E2G 0.1 μM, SG 10 μM): 4.77 pmol/mg protein | Transport rate in Oatp1b2-transfected cells without rifampin ([2]; E2G 0.1 μM, SG 10 μM): 26.73 pmol/mg protein

CO[C@H]1/C=C/O[C@@]2(C)Oc3c(C)c(O)c4c(O)c(c(/C=N/N5CCN(C)CC5)c(O)c4c3C2=O)NC(=O)/C(C)=C\C=C\[C@H](C)[C@H](O)[C@@H](C)[C@@H](O)[C@@H](C)[C@H](OC(C)=O)[C@@H]1C [rifampin]
Substrate-dependent variation in IC50 values for inhibition of OATP1B1 [3]: up to 12 fold | Reduction of intracellular uptake of SG by OATP1B1 [1, 10]: 92% | Inhibition of E2G uptake by human OATP1B1 [1, 11]: strongly inhibited | Reduction of intracellular uptake of SG by Oatp1b2 [2, 10]: 97% | Inhibition of E2G uptake by mouse Oatp1b2 [2, 11]: strongly inhibited | Effect of rifampin on OATP1B1-mediated basal-to-apical translocation of SG [4]: diminished | Toxicities attributable to the drug during the clinical study [5]: no toxicities were observed | Plasma Cmax of unbound rifampin [6]: ~1.3 μM and 1.1 mg/L

Cc1ncc2n1-c1ccc(Cl)cc1C(c1ccccc1F)=NC2 [midazolam]
Toxicities attributable to the drug during the clinical study [5]: no toxicities were observed

CNC(=O)c1cc(Oc2ccc(NC(=O)Nc3ccc(Cl)c(C(F)(F)F)c3)cc2)ccn1 [Sorafenib, sorafenib]
Effect of Oatp1b2-deficiency and/or rifampin pretreatment on plasma levels ([7]; sorafenib 10 mg/kg oral): did not substantially affect | Fraction of the dose eliminated as oxidative metabolites [8]: less than 5% | Fraction of the dose eliminated as sorafenib-β-D-glucuronide (SG) [8]: 15% | Influence of the CYP3A4 inhibitor ketoconazole on PK ([6]; healthy male volunteers, single-dose sorafenib): no influence | Variation in exposure between patients receiving the same therapeutic regimen ([6]; oral sorafenib): up to 90% | Decrease in systemic exposure with neomycin ([6]; ref Nexavar package insert): more than 50%

CNC(=O)c1cc(Oc2ccc(NC(=O)N(c3ccc(Cl)c(C(F)(F)F)c3)[C@@H]3O[C@H](C(=O)O)[C@@H](O)[C@H](O)[C@H]3O)cc2)ccn1 [SG, sorafenib‐β‐D‐glucuronide]
Transport rate in OATP1B1-transfected cells without rifampin ([1]; E2G 0.1 μM, SG 10 μM): 57.46 pmol/mg protein | Increase in SG AUC0-7.5h with Oatp1b2-deficiency ([7]; Oatp1b2(-/-) versus wildtype mice, sorafenib 10 mg/kg oral): 8 fold | Reduction of liver-to-plasma ratio of SG ([7]; wildtype mice pretreated with rifampin 20 mg/kg, 7.5 h after sorafenib 10 mg/kg): ~90% | Transport rate in Oatp1b2-transfected cells without rifampin ([2]; E2G 0.1 μM, SG 10 μM): 770.17 pmol/mg protein | Increase of SG levels by rifampin in humans ([9]; humans): ~2 fold | Mean metabolic ratio of SG to sorafenib during rifampin administration [9, 12]: significantly increased | Detection of SG in feces [8]: not detectable | Mean steady-state (trough) concentration (Css) ([6]; 16 cancer patients, sorafenib 90 mg/m^2 oral, days 7, 13 and 21): 954 ng/mL

COc1ccccc1Oc1c(NS(=O)(=O)c2ccc(C(C)(C)C)cc2)nc(-c2ncccn2)nc1OCCO [bosentan]
Change in systemic exposure with extended rifampin exposure ([6]; rifampin 600 mg once daily for 6.5 days): –58% | Change in systemic exposure with acute rifampin exposure ([6]; rifampin 600 mg once daily, 1–2 doses): +500%

CNC(=O)c1cc(Oc2ccc(NC(=O)Nc3ccc(Cl)c(C(F)(F)F)c3)cc2)cc[n+]1[O-] [Sorafenib N-oxide, sorafenib‐N‐oxide]
Effect of Oatp1b2-deficiency and/or rifampin pretreatment on plasma levels ([7]; sorafenib 10 mg/kg oral): did not substantially affect | Extent of sorafenib-N-oxide formation between treatment cycles [9, 12]: not different
